Laboratory results: ChEMBL document CHEMBL4257576, “4-Iminooxazolidin-2-one as a Bioisostere of the Cyanohydrin Moiety: Inhibitors of Enterovirus 71 3C Protease” (J Med Chem, 2018)
Active and inactive are the calls of the source. The calls are words filed in the database; no cut-off is given here.

Assays:
Enterovirus A71 = experiment: Antiviral activity against Enterovirus A71 infected in human RD cells receiving pEV71-Luc subgenomic replicon stocks from HEK-293T cells; assay type: functional, organism-based; details: Enterovirus A
Summary of the method: (§1)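 Values (EC50, CC50) are the average of three independent experiments, with SEM (n = 3).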

[1] = Cytotoxicity in human RD cells assessed as reduction in cell viability incubated for 24 hrs by WST1 assay; assay type: cell-based; summary of the method: as §1
Genome polyprotein = Genome polyprotein (Enterovirus A71, UniProt A0A1D8D5K2); experiment: Inhibition of EV71 3C protease expressed in Escherichia coli BL21(DE3) using NMA-IEALFQGPPK(DNP)FR as substrate preincubated for 0.5 hrs followed by substrate addition by fluorescence assay
Sequence of Genome polyprotein (A0A1D8D5K2 whole entry): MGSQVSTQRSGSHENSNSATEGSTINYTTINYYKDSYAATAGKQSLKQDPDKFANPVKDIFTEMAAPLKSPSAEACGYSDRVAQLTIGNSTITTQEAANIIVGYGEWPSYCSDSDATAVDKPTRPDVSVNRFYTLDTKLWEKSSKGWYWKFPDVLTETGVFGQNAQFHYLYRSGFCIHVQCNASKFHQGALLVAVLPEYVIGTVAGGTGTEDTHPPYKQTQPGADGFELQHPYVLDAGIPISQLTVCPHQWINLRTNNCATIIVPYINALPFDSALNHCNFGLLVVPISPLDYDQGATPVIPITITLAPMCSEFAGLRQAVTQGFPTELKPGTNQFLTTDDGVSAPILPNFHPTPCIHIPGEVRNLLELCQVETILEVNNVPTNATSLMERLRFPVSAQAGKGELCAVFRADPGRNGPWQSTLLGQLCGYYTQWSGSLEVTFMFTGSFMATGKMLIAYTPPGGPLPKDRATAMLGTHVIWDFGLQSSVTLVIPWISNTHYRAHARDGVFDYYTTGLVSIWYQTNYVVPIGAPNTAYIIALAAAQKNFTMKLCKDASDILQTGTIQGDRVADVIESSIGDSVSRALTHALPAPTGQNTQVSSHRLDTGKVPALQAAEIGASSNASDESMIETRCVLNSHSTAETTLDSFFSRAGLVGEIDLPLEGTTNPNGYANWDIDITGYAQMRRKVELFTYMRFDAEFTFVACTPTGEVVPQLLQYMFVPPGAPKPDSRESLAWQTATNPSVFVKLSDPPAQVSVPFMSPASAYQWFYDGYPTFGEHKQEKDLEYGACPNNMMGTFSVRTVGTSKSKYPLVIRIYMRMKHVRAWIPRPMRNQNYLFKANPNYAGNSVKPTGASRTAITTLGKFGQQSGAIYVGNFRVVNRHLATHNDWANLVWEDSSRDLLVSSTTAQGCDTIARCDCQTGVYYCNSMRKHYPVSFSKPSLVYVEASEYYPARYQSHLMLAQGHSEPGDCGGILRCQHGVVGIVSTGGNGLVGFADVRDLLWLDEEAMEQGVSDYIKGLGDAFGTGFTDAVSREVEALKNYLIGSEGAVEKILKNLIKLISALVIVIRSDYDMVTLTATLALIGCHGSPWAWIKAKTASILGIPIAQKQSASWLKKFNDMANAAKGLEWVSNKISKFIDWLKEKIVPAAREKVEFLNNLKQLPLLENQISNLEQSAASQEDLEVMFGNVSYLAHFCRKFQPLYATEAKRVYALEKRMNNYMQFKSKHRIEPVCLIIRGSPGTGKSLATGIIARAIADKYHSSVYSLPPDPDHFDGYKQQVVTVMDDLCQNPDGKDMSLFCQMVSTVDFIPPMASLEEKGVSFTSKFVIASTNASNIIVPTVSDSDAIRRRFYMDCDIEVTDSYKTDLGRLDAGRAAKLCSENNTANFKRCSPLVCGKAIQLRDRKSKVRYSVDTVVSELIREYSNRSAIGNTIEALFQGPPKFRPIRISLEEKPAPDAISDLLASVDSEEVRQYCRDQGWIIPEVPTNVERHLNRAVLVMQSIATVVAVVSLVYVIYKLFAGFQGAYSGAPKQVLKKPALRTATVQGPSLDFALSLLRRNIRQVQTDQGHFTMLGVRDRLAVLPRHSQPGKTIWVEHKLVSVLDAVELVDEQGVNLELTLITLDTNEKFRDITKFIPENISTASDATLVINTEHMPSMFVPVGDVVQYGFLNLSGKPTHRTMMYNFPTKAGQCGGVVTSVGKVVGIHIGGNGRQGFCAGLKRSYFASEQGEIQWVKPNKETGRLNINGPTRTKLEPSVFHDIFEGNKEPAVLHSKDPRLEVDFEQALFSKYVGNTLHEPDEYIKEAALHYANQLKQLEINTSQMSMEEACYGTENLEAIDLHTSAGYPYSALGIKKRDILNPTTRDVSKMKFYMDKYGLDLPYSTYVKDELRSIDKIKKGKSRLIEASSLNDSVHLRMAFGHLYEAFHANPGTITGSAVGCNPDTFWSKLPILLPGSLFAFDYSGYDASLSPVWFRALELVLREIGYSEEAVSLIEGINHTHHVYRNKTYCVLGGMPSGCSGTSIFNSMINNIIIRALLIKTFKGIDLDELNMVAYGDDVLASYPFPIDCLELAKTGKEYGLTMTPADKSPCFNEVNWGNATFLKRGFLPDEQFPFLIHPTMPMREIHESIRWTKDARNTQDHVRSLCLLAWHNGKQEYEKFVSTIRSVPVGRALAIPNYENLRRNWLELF
Summary of the method: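 Values reported as Ki (µM), each the mean of three independent experiments with SEM (n=3).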

[2] = Drug metabolism in PBS buffer at pH 7.4; assay type: physicochemical
[3] = Half life in ICR (CD-1) mouse plasma by HPLC analysis; assay type: ADME, cell-free
Summary of the method: (§2)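 Compound was incubated in human or mouse plasma and its remaining level followed over time to obtain t1/2. Each point is n = 3 with standard deviation bars.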

[4] = Drug metabolism in ICR (CD-1) mouse plasma by UPLC/Q-TOF-MS analysis; assay type: ADME, cell-free
Summary of the method: (§3)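 Compound was incubated with mouse plasma for 60 min. LC/MS followed loss of the parent peak and appearance of a product peak by retention time, and the product was characterized by tandem MS.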

[5] = molecular target: Genome polyprotein (Enterovirus A71) (UniProt A0A1D8D5K2); experiment: Covalent binding affinity to EV71 3C protease expressed in Escherichia coli BL21(DE3) at 2 mg/ml incubated for 2 to 3 hrs and measured after trypsin digestion by LC-MS/MS analysis
Sequence of Genome polyprotein (Enterovirus A71) (A0A1D8D5K2 as listed by the source): as the sequence (A0A1D8D5K2 whole entry) above

[6] = Half life in human plasma by HPLC analysis; assay type: ADME, cell-free; summary of the method: as §2
[7] = Half life in human liver microsomes at 1 mg/ml in presence of NADPH regenerating system by HPLC analysis; assay type: ADME, microsome
Summary of the method: (§4)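 Human and mouse liver microsomes at 1.0 mg/mL. Compound disappearance was tracked over time to give half-life and intrinsic clearance (Clint, µL/min/mg). Data are the mean of triplicates with SD (n = 3).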

[8] = Intrinsic clearance in human liver microsomes at 1 mg/ml in presence of NADPH regenerating system by HPLC analysis; assay type: ADME, microsome; details: read-out: CLH; summary of the method: as §4
[9] = Half life in mouse liver microsomes at 1 mg/ml in presence of NADPH regenerating system by HPLC analysis; assay type: ADME, microsome; summary of the method: as §4
[10] = Intrinsic clearance in mouse liver microsomes at 1 mg/ml in presence of NADPH regenerating system by HPLC analysis; assay type: ADME, microsome; details: read-out: CLH; summary of the method: as §4
[11] = Retention time of compound in ICR (CD-1) mouse plasma by UPLC/Q-TOF-MS analysis; assay type: ADME, cell-free; summary of the method: as §3

## Cc1cc(C(=O)N[C@@H](Cc2ccc(F)cc2)C(=O)N[C@@H](C[C@@H]2CCCNC2=O)[C@H](C#N)OC(=O)Nc2ccccc2)no1
Enterovirus A71
  EC50: 13.2 µM
[1]
  CC50 at 24 h: > 100 µM

## CCN1C(=N)[C@H]([C@H](C[C@@H]2CCCNC2=O)NC(=O)[C@H](Cc2ccc(F)cc2)NC(=O)c2cc(C)on2)OC1=O
Genome polyprotein
  Ki: 3.53 µM
Enterovirus A71
  EC50: 17.2 µM
[1]
  CC50 at 24 h: > 100 µM

## CCCCNC(=O)O[C@H](C#N)[C@H](C[C@@H]1CCCNC1=O)NC(=O)[C@H](Cc1ccc(F)cc1)NC(=O)c1cc(C)on1
Genome polyprotein
  Ki: 4.78 µM
Enterovirus A71
  EC50: 8.46 µM
[1]
  CC50 at 24 h: > 100 µM

## CNC(=O)O[C@H](C#N)[C@H](C[C@@H]1CCCNC1=O)NC(=O)[C@H](Cc1ccc(F)cc1)NC(=O)c1cc(C)on1
Genome polyprotein
  Ki: 0.046 µM
Enterovirus A71
  EC50: 1 µM
[1]
  CC50 at 24 h: > 100 µM

## CCCCN1C(=N)[C@@H]([C@H](C[C@@H]2CCCNC2=O)NC(=O)[C@H](Cc2ccc(F)cc2)NC(=O)c2cc(C)on2)OC1=O
Genome polyprotein
  Ki: 2.54 µM
Enterovirus A71
  EC50: 12.7 µM
[1]
  CC50 at 24 h: > 100 µM

## CCCN1C(=N)[C@H]([C@H](C[C@@H]2CCCNC2=O)NC(=O)[C@H](Cc2ccc(F)cc2)NC(=O)c2cc(C)on2)OC1=O
Genome polyprotein
  Ki: 2.6 µM
Enterovirus A71
  EC50: 12.7 µM
[1]
  CC50 at 24 h: > 100 µM

## Cc1cc(C(=O)N[C@@H](Cc2ccc(F)cc2)C(=O)N[C@@H](C[C@@H]2CCCNC2=O)[C@H]2OC(=O)N(C3CC3)C2=N)no1
Genome polyprotein
  Ki: 1.71 µM
Enterovirus A71
  EC50: 8.81 µM
[1]
  CC50 at 24 h: > 100 µM

## Cc1cc(C(=O)N[C@@H](Cc2ccc(F)cc2)C(=O)N[C@@H](C[C@@H]2CCCNC2=O)[C@@H](C#N)OC(=O)NC2CC2)no1
Genome polyprotein
  Ki: 6.21 µM
Enterovirus A71
  EC50: 12.8 µM
[1]
  CC50 at 24 h: > 100 µM

## CCCNC(=O)O[C@@H](C#N)[C@H](C[C@@H]1CCCNC1=O)NC(=O)[C@H](Cc1ccc(F)cc1)NC(=O)c1cc(C)on1
Genome polyprotein
  Ki: 0.085 µM
[2]
  Drug metabolism: Metabolite_Detected
Enterovirus A71
  EC50: 0.16 µM
[3]
  half-life: 12 min
[1]
  CC50 at 24 h: > 100 µM
[4]
  Drug metabolism: Metabolite_Detected

## CCNC(=O)O[C@H](C#N)[C@H](C[C@@H]1CCCNC1=O)NC(=O)[C@H](Cc1ccc(F)cc1)NC(=O)c1cc(C)on1
Genome polyprotein
  Ki: 0.19 µM
Enterovirus A71
  EC50: 3.58 µM
[1]
  CC50 at 24 h: > 100 µM

## Cc1cc(C(=O)N[C@@H](Cc2ccc(F)cc2)C(=O)N[C@@H](C[C@@H]2CCCNC2=O)[C@@H]2OC(=O)N(C(C)C)C2=N)no1
Genome polyprotein
  Ki: 0.061 µM
Enterovirus A71
  EC50: 0.51 µM
[1]
  CC50 at 24 h: > 100 µM

## CCOC(=O)/C=C/[C@H](C[C@@H]1CCNC1=O)NC(=O)[C@@H](CC(=O)[C@@H](NC(=O)c1cc(C)on1)C(C)C)Cc1ccc(F)cc1
[5]
  Activity: Active

## CCN(C)C(=O)O[C@@H](C#N)[C@H](C[C@@H]1CCCNC1=O)NC(=O)[C@H](Cc1ccc(F)cc1)NC(=O)c1cc(C)on1
[2]
  Drug metabolism: Metabolite_Notdetected
Enterovirus A71
  EC50: > 100 µM
[3]
  half-life: > 120 min
[1]
  CC50 at 24 h: > 100 µM

## Cc1cc(C(=O)N[C@@H](Cc2ccc(F)cc2)C(=O)N[C@@H](C[C@@H]2CCCNC2=O)[C@@H]2OC(=O)N(C)C2=N)no1
Genome polyprotein
  Ki: 0.21 µM
Enterovirus A71
  EC50: 1.03 µM
[1]
  CC50 at 24 h: > 100 µM

## Cc1cc(C(=O)N[C@@H](Cc2ccc(F)cc2)C(=O)N[C@@H](C[C@@H]2CCCNC2=O)[C@H]2OC(=O)N(C(C)C)C2=N)no1
[6]
  half-life: > 120 min
Genome polyprotein
  Ki: 0.033 µM
[7]
  half-life: 76 min
[8]
  microsomal CLint: 9 µL/min/mg
Enterovirus A71
  EC50: 0.1 µM
[3]
  half-life: > 120 min
[1]
  CC50 at 24 h: > 100 µM
[9]
  half-life: 74 min
[10]
  microsomal CLint: 9 µL/min/mg

## Cc1cc(C(=O)N[C@@H](Cc2ccc(F)cc2)C(=O)N[C@@H](C[C@@H]2CCCNC2=O)[C@H](C#N)OC(=O)NC2CC2)no1
Genome polyprotein
  Ki: 1.28 µM
Enterovirus A71
  EC50: 5.11 µM
[1]
  CC50 at 24 h: > 100 µM

## CCCCNC(=O)O[C@@H](C#N)[C@H](C[C@@H]1CCCNC1=O)NC(=O)[C@H](Cc1ccc(F)cc1)NC(=O)c1cc(C)on1
Genome polyprotein
  Ki: 0.45 µM
Enterovirus A71
  EC50: 0.69 µM
[1]
  CC50 at 24 h: > 100 µM

## Cc1cc(C(=O)N[C@@H](Cc2ccc(F)cc2)C(=O)N[C@@H](C[C@@H]2CCCNC2=O)[C@H]2OC(=O)N(C)C2=N)no1
Genome polyprotein
  Ki: 0.28 µM
Enterovirus A71
  EC50: 3.97 µM
[1]
  CC50 at 24 h: > 100 µM

## Cc1cc(C(=O)N[C@@H](Cc2ccc(F)cc2)C(=O)N[C@@H](C[C@@H]2CCCNC2=O)[C@H](C#N)OC(=O)C(C)C)no1
Genome polyprotein
  Ki: 0.24 µM
Enterovirus A71
  EC50: 2.61 µM
[1]
  CC50 at 24 h: > 100 µM

## Cc1cc(C(=O)N[C@@H](Cc2ccc(F)cc2)C(=O)N[C@@H](C[C@@H]2CCCNC2=O)[C@H](C#N)OC(=O)NC(C)C)no1
[11]
  Retention_time: 6.41 min
Genome polyprotein
  Ki: 0.036 µM
[2]
  Drug metabolism: Metabolite_Detected
Enterovirus A71
  EC50: 0.65 µM
[3]
  half-life: 31 min
[1]
  CC50 at 24 h: > 100 µM
[4]
  Drug metabolism: Metabolite_Detected

## Cc1cc(C(=O)N[C@@H](Cc2ccc(F)cc2)C(=O)N[C@@H](C[C@@H]2CCCNC2=O)[C@@H](C#N)OC(=O)NC(C)C)no1
Genome polyprotein
  Ki: 0.093 µM
Enterovirus A71
  EC50: 1.73 µM
[1]
  CC50 at 24 h: > 100 µM

## CCNC(=O)O[C@@H](C#N)[C@H](C[C@@H]1CCCNC1=O)NC(=O)[C@H](Cc1ccc(F)cc1)NC(=O)c1cc(C)on1
Genome polyprotein
  Ki: 0.051 µM
Enterovirus A71
  EC50: 0.75 µM
[1]
  CC50 at 24 h: > 100 µM

## CNC(=O)O[C@@H](C#N)[C@H](C[C@@H]1CCCNC1=O)NC(=O)[C@H](Cc1ccc(F)cc1)NC(=O)c1cc(C)on1
Genome polyprotein
  Ki: 0.071 µM
Enterovirus A71
  EC50: 0.62 µM
[1]
  CC50 at 24 h: > 100 µM

## CCN1C(=N)[C@@H]([C@H](C[C@@H]2CCCNC2=O)NC(=O)[C@H](Cc2ccc(F)cc2)NC(=O)c2cc(C)on2)OC1=O
Genome polyprotein
  Ki: 0.22 µM
Enterovirus A71
  EC50: 4.37 µM
[1]
  CC50 at 24 h: > 100 µM

## Cc1cc(C(=O)N[C@@H](Cc2ccc(F)cc2)C(=O)N[C@@H](C[C@@H]2CCCNC2=O)[C@H](C#N)OC(=O)N(C)C)no1
Enterovirus A71
  EC50: 70.4 µM
[1]
  CC50 at 24 h: > 100 µM

## Cc1cc(C(=O)N[C@@H](Cc2ccc(F)cc2)C(=O)N[C@@H](C[C@@H]2CCCNC2=O)[C@H](C#N)OC(=O)N2CCOCC2)no1
[2]
  Drug metabolism: Metabolite_Notdetected
Enterovirus A71
  EC50: > 100 µM
[3]
  half-life: > 120 min
[1]
  CC50 at 24 h: > 100 µM

## Cc1cc(C(=O)N[C@@H](Cc2ccc(F)cc2)C(=O)N[C@@H](C[C@@H]2CCCNC2=O)[C@H](C#N)OC(=O)C2CC2)no1
Genome polyprotein
  Ki: 0.56 µM
Enterovirus A71
  EC50: 4.93 µM
[1]
  CC50 at 24 h: > 100 µM

## Cc1cc(C(=O)N[C@@H](Cc2ccc(F)cc2)C(=O)N[C@@H](C[C@@H]2CCCNC2=O)[C@@H](O)C#N)no1
[6]
  half-life: 11 min
Genome polyprotein
  Ki: 0.004 µM
[7]
  half-life: 8 min
[8]
  microsomal CLint: 87 µL/min/mg
Enterovirus A71
  EC50: 0.088 µM
[3]
  half-life: 7 min
[1]
  CC50 at 24 h: > 100 µM
[9]
  half-life: 6 min
[10]
  microsomal CLint: 116 µL/min/mg
[5]
  Activity: inactive

## CCCNC(=O)O[C@H](C#N)[C@H](C[C@@H]1CCCNC1=O)NC(=O)[C@H](Cc1ccc(F)cc1)NC(=O)c1cc(C)on1
Genome polyprotein
  Ki: 0.183 µM
Enterovirus A71
  EC50: 2.21 µM
[1]
  CC50 at 24 h: > 100 µM

## CC(=O)O[C@@H](C#N)[C@H](C[C@@H]1CCCNC1=O)NC(=O)[C@H](Cc1ccc(F)cc1)NC(=O)c1cc(C)on1
[6]
  half-life: 50 min
Genome polyprotein
  Ki: 0.064 µM
[7]
  half-life: 64 min
Enterovirus A71
  EC50: 0.067 µM
[3]
  half-life: 42 min
[1]
  CC50 at 24 h: > 100 µM
